What all share (format): functional
Assay [1] has as its system Mycobacterium avium. The experiment in a line: Antimycobacterial activity against Mycobacterium avium JATA51-01 infected C57BL/6J mouse assessed as lung bacterial count at 200 mg/kg/day dosed through gavage route administered for 28 days post bacterial challenge measured 2 days after last dose. An outline of the steps:
(§1)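 Mice infected via tail vein with 1.0 × 10^7 to 3.0 × 10^7 CFU in 100 μl saline; daily oral gavage started day 21, for 28 days; distilled-water controls; sacrificed 48 h after last dose; lungs, liver, spleen homogenized in saline, serially diluted in 7H9, plated on 7H10 agar; log10 CFU/organ, mean ± SEM, 5 mice/group; ANOVA with Fisher's PLSD; experiment done twice.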

Assay [2] relates to Mycobacterium avium complex sp. The assay can be described thus: Antimycobacterial activity against Mycobacterium avium complex N016 infected C57BL/6J mouse assessed as spleen bacterial count at 200 mg/kg/day dosed through gavage route administered for 28 days post bacterial challenge measured 2 days after last dose. In a few lines: (§2)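 Mice given 1.0 × 10^7 to 3.0 × 10^7 CFU in 100 μl via tail vein; daily gavage dosing began day 21 for 28 days; distilled-water controls. Sacrifice 48 h after last dose. Organ portions homogenized in 1 ml saline, diluted in 7H9, plated on 7H10; log10 CFU/organ, mean ± SEM, 5 mice/group. Experiment run twice; ANOVA with Fisher's PLSD.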

The test system is the same in assay [3]. The assay can be described thus: Antimycobacterial activity against Mycobacterium avium complex N016 after 14 days by broth microdilution method. The settings on record: N016, 336 h. An outline of the steps: (§3)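 Broth microdilution in Middlebrook 7H9 (OADC, Tween 80, glycerol); twofold dilutions giving final 0.125–128 μg/ml; inoculum 1.0 × 10^5 CFU/well; 14 days at 37°C. MIC = lowest concentration completely inhibiting growth. Triplicate tests. Inocula from 7H10 agar colonies (21 days) subcultured in 7H9 for 7 days at 37°C, stored at −80°C.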
Background: In broth dilution the organism is exposed to a series of concentrations in liquid medium.

Assay [4] has the same test system. The experiment in a line: Antimycobacterial activity against Mycobacterium avium complex N016 infected C57BL/6J mouse assessed as liver bacterial count at 200 mg/kg/day dosed through gavage route administered for 28 days post bacterial challenge measured 2 days after last dose. In a few lines: as §2
Assay [5] shares this test system. The assay can be described thus: Antimycobacterial activity against Mycobacterium avium complex after 14 days by broth microdilution method. The settings on record: 336 h. In a few lines:
as §3

Assay [6] relates to Mycobacterium intracellulare. The experiment in a line: Antimycobacterial activity against Mycobacterium intracellular JATA52-01 after 14 days by broth microdilution method. The settings on record: JATA52-01, 336 h. An outline of the steps:
as §3

Assay [7] relates to Mycobacterium avium complex sp. The experiment in a line: Antimycobacterial activity against Mycobacterium avium complex N018 after 14 days by broth microdilution method. The settings on record: N018, 336 h. An outline of the steps: as §3
Assay [8] relates to Mycobacterium intracellulare. The experiment in a line: Antimycobacterial activity against Mycobacterium intracellular JATA52-01 infected C57BL/6J mouse assessed as lung bacterial count at 200 mg/kg/day dosed through gavage route administered for 28 days post bacterial challenge measured 2 days after last dose. In a few lines:
as §2

Assay [9] relates to Mycobacterium avium complex sp. The assay can be described thus: Antimycobacterial activity against Mycobacterium avium complex N084 infected C57BL/6J mouse assessed as spleen bacterial count at 200 mg/kg/day dosed through gavage route administered for 28 days post bacterial challenge measured 2 days after last dose. In a few lines:
as §2

Assay [10] shares this test system. The experiment in a line: Antimycobacterial activity against Mycobacterium avium complex N016 infected C57BL/6J mouse assessed as lung bacterial count at 200 mg/kg/day dosed through gavage route administered for 28 days post bacterial challenge measured 2 days after last dose. An outline of the steps:
as §2

The test system of assay [11] is Mycobacterium avium. The experiment in a line: Antimycobacterial activity against Mycobacterium avium JATA51-01 infected C57BL/6J mouse assessed as spleen bacterial count at 200 mg/kg/day dosed through gavage route administered for 28 days post bacterial challenge measured 2 days after last dose. In a few lines:
as §1

The subject of assay [12] is Mycobacterium intracellulare. The experiment in a line: Antimycobacterial activity against Mycobacterium intracellular JATA52-01 infected C57BL/6J mouse assessed as spleen bacterial count at 200 mg/kg/day dosed through gavage route administered for 28 days post bacterial challenge measured 2 days after last dose. An outline of the steps: as §2
For assay [13], the system named is Mycobacterium avium complex sp. The assay can be described thus: Antimycobacterial activity against Mycobacterium avium complex N084 infected C57BL/6J mouse assessed as lung bacterial count at 200 mg/kg/day dosed through gavage route administered for 28 days post bacterial challenge measured 2 days after last dose. In a few lines:
as §2

The subject of assay [14] is Mycobacterium avium. The assay can be described thus: Antimycobacterial activity against Mycobacterium avium JATA51-01 after 14 days by broth microdilution method. The following applies: JATA51-01, 336 h. An outline of the steps: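 Broth microdilution in 7H9 (10% OADC, 0.05% Tween 80, 0.2% glycerol); twofold drug dilutions, final 0.125–128 μg/ml; inoculum 1.0 × 10^5 CFU/well from 7-day 37°C subculture of 21-day 7H10 colonies; 14 days at 37°C; MIC = lowest concentration with complete growth inhibition; triplicate.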

The subject of assay [15] is Mycobacterium avium complex sp. The experiment in a line: Antimycobacterial activity against Mycobacterium avium complex N018 infected C57BL/6J mouse assessed as lung bacterial count at 200 mg/kg/day dosed through gavage route administered for 28 days post bacterial challenge measured 2 days after last dose. In a few lines:
as §2

Assay [16] has the same test system. The experiment in a line: Antimycobacterial activity against Mycobacterium avium complex N018 infected C57BL/6J mouse assessed as spleen bacterial count at 200 mg/kg/day dosed through gavage route administered for 28 days post bacterial challenge measured 2 days after last dose. An outline of the steps:
as §2

The test system is the same in assay [17]. The assay can be described thus: Antimycobacterial activity against Mycobacterium avium complex N084 infected C57BL/6J mouse assessed as liver bacterial count at 200 mg/kg/day dosed through gavage route administered for 28 days post bacterial challenge measured 2 days after last dose. In a few lines:
as §2

For assay [18], the system named is Mycobacterium avium. The assay can be described thus: Antimycobacterial activity against Mycobacterium avium JATA51-01 infected C57BL/6J mouse assessed as liver bacterial count at 200 mg/kg/day dosed through gavage route administered for 28 days post bacterial challenge measured 2 days after last dose. An outline of the steps: as §1
Assay [19] concerns Mycobacterium avium complex sp. The assay can be described thus: Antimycobacterial activity against Mycobacterium avium complex N084 after 14 days by broth microdilution method. The settings on record: N084, 336 h. In a few lines: as §3
The test system is the same in assay [20]. The assay can be described thus: Antimycobacterial activity against Mycobacterium avium complex N018 infected C57BL/6J mouse assessed as liver bacterial count at 200 mg/kg/day dosed through gavage route administered for 28 days post bacterial challenge measured 2 days after last dose. An outline of the steps: as §2
The test system of assay [21] is Mycobacterium intracellulare. The assay can be described thus: Antimycobacterial activity against Mycobacterium intracellular JATA52-01 infected C57BL/6J mouse assessed as liver bacterial count at 200 mg/kg/day dosed through gavage route administered for 28 days post bacterial challenge measured 2 days after last dose. An outline of the steps: as §2

Data on 2 compounds can be found in ChEMBL document CHEMBL1137643, “In vitro and in vivo activities of novel fluoroquinolones alone and in combination with clarithromycin against clinically isolated Mycobacterium avium complex strains in Japan” (2007).

Converted amounts (≈) assume the structure as drawn.

By MIC is commonly meant the smallest concentration in the dilution series that meets the test's criterion for growth inhibition. A high value points to a need for much substance. Usually MIC90 stands for an inhibitory concentration at the 90% level, which refers to growth in some studies and to a panel of isolates in others. The low end stands for higher susceptibility, the high end for lower susceptibility. As to `CC[C@H]1OC(=O)[C@H](C)[C@@H](O[C@H]2C[C@@](C)(OC)[C@@H](O)[C@H](C)O2)[C@H](C)[C@@H](O[C@@H]2O[C@H](C)C[C@H](N(C)C)[C@H]2O)[C@](C)(OC)C[C@@H](C)C(=O)[C@H](C)[C@@H](O)[C@]1(C)O` [CLARITHROMYCIN], the log10cfu in the assay with Mycobacterium avium [1] is 7.1; in [2] it was 5.36; in [4] it was 5.91; in assay [8], 3.17; in [9] it was 4.3; in assay [10], 3.94. Further, the log10cfu turned out to be 7.1 in the assay with Mycobacterium avium [11]; 3.16 in assay [12]; 5.28 in assay [13]; 2.18 in assay [15]; 4.06 in [16]; 4.58 in [17]. Further, the results for the log10cfu (with Mycobacterium avium [18]; in assay [20]; in assay [21]) were 8.12, 5.03 and 3.2, respectively. The MIC in [3] was 2 µg/mL (≈ 2.67 µM); in assay [6], 0.5 µg/mL (≈ 0.668 µM); in assay [7], 0.5 µg/mL (≈ 0.668 µM); in the assay on Mycobacterium avium [14], 2 µg/mL (≈ 2.67 µM); in assay [19] it was 0.5 µg/mL (≈ 0.668 µM). The MIC90 in assay [5] is 64 µg/mL (≈ 85.6 µM).
In the case of `C[C@H]1COc2c(N3CCN(C)CC3)c(F)cc3c(=O)c(C(=O)O)cn1c23.C[C@H]1COc2c(N3CCN(C)CC3)c(F)cc3c(=O)c(C(=O)O)cn1c23.O` [LEVOFLOXACIN], the log10cfu stood at 9.01 in the assay with Mycobacterium avium [1]; 6.72 in assay [2]; 6.52 in assay [4]; 5.47 in assay [8]; 7.58 in assay [9]; 5.48 in assay [10]. Besides, the log10cfu in the assay with Mycobacterium avium [11] was 9.38; in [12], 4.48; in assay [13], 7.82; in [15] it was 6.01; in [16] it was 6.82; in [17], 7.77. Moreover, the log10cfu in the assay with Mycobacterium avium [18] was determined as 9.92; in assay [20] it was 7.4; in [21], 5.16. For the same compound, the MIC is 2 µg/mL in [3]; 4 µg/mL in assay [6]; 4 µg/mL in assay [7]; 4 µg/mL in the assay with Mycobacterium avium [14]; 8 µg/mL in assay [19]. Besides, the MIC90 in assay [5] was found to be 16 µg/mL.
